An excerpt weighted towards active compounds, which were near 2.6% of everything screened.
TDP2 absorb – blocks human TDP2 phosphodiesterase activity. recombinant TDP2, T5PNP hydrolysis, p-nitrophenol absorbance 415 nm. 0.34% of 370,000 active. inhibition, % at 12.8 µM;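 active = inhibition above the mean of all tested compounds plus 3 SD, set per campaign, cut at about 25% in these data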
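Read-out basis: percent inhibition. System: recombinant human TDP2. Buffer or medium: Mg2+-containing Tris-HCl buffer, pH 7.5. Repeats: single replicate. Timing: reaction 2 h, 37 °C. Benchmarks: high control without enzyme, low control DMSO plus TDP2. Probe or stimulus: 5 mM T5PNP. Doses: 12.8 µM only. Measured by: epi absorbance of p-nitrophenol freed from T5PNP by hydrolysis.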
GSTO1 counter – blocks human GSTO1 in RBBP9 counter-screen | P78417 | recombinant GSTO1, activity-based probe fluorescence polarization | inhibition, % at 5.96 µM | 1.1% of 300,000 active | AID 1974;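 active = inhibition above the campaign mean inhibition plus 3 SD, cut at about 35% in these data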
Apaf1 inhib – blocks human Apaf-1 apoptosome activity. reconstituted apoptosome caspase-3 activity, DEVD-Rh110 fluorescence. inhibition, % at 20 µM. 0.71% of 330,000 active. AID 489030; active = inhibition of at least 40% at 20 µM
Target sequence (O14727 whole entry, looked up): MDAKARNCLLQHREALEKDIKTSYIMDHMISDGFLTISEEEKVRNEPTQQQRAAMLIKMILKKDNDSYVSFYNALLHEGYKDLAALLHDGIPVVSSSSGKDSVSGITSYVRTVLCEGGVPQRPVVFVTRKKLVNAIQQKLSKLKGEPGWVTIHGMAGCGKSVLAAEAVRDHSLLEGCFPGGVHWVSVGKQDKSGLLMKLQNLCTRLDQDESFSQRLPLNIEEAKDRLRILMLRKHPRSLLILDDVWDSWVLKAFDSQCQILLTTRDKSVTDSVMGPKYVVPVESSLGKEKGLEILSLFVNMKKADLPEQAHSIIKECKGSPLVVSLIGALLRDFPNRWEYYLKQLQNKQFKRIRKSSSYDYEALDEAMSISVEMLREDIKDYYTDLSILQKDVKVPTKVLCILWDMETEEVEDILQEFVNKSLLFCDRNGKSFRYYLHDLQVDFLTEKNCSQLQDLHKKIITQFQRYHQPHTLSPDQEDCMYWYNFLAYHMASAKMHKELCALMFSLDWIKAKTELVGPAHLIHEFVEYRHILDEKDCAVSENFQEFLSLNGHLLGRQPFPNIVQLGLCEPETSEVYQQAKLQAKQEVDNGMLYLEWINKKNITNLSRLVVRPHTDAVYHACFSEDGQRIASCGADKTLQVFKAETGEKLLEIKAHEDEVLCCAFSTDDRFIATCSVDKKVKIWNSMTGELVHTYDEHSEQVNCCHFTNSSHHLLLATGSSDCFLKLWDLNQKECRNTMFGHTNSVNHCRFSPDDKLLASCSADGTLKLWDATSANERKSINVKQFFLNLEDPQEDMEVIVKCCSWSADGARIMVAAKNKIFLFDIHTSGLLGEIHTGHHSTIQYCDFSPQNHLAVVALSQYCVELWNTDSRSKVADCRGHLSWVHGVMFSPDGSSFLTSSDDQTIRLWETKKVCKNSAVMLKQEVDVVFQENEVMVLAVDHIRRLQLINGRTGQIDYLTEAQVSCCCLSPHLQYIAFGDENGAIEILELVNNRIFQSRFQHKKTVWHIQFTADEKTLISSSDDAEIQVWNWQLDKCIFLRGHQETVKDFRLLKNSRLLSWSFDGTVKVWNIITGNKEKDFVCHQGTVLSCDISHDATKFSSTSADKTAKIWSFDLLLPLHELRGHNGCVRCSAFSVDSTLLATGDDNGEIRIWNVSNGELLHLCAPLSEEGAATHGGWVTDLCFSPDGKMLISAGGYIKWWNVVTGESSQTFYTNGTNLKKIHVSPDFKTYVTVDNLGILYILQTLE
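Assay system – apoptosome proteins · Medium – Hepes buffer, pH 7.5 · Also added – cytochrome c with DEVD-Rh110 · Timing – 30 min compound preincubation, 50 min activation, room temperature · Detection – Rh110 fluorescence, excitation 480 nm, emission 540 nm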
PRMT1 inh – PRMT1 (human) inhibition, primary screen | recombinant PRMT1, activity-based probe fluorescence polarization | Q99873 | 1.3% of 370,000 active | inhibition, % at 2.79 µM;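 active = inhibition above about 21% made by adding two undisclosed values, limit read from the data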
PAD4 inh – PAD4 (human) enzyme inhibition. recombinant PAD4, RCA probe fluorescence polarization. inhibition, % at 6.36 µM. Q9UM07. 0.41% of 330,000 active. AID 485272;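 active = percent inhibition above a cutoff equal to the mean of all tested compounds plus 3 SD, cut at about 15% in these data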
PRMT1 inh conf – PRMT1 (human) inhibition, FP confirmation. shares compounds with PRMT1 inh. recombinant His-PRMT1, activity-based probe fluorescence polarization. inhibition, % at 2.79 µM. 42% of 3,300 active. AID 687036;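 active = mean inhibition across replicates above the hit cutoff derived for the earlier primary screen, cut at about 22% in these data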
Numbers stand for hits.

Screening COc1ccc(N2C(=O)CC(Sc3n[nH]c(-c4cccc(C)c4)n3)C2=O)cc1 (centres undefined) returned TDP2 absorb inactive, GSTO1 counter inactive, Apaf1 inhib inactive, PRMT1 inh 44, PAD4 inh inactive and PRMT1 inh conf 60.
Screening Cn1c(N)c(C(=O)CSc2nc3ccccc3[nH]2)c(=O)n(C)c1=O returned TDP2 absorb inactive, GSTO1 counter inactive, Apaf1 inhib inactive, PRMT1 inh 28, PAD4 inh inactive and PRMT1 inh conf inactive.
Screening COc1cc(C(=O)C(=O)N2CCN(c3ccccc3)CC2)cc2ccccc12 returned TDP2 absorb inactive and PRMT1 inh inactive.
For O=C1SC(SCc2ccccc2)=N/C1=C\c1ccco1 the results were TDP2 absorb inactive, GSTO1 counter inactive, Apaf1 inhib inactive, PRMT1 inh 41.6, PAD4 inh inactive and PRMT1 inh conf inactive.
For CCN1C(=O)c2cccc3c(Cl)ccc(c23)C1=O the results were TDP2 absorb inactive, GSTO1 counter inactive, Apaf1 inhib inactive, PRMT1 inh inactive and PAD4 inh inactive.
For CCCCN(C(=O)c1ccc(Cl)cc1)C1CC2CCC(C1)N2C (centres undefined) the results were TDP2 absorb inactive, GSTO1 counter inactive, Apaf1 inhib inactive, PRMT1 inh inactive and PAD4 inh inactive.
For Oc1c(/C=N/c2ccccn2)sc2ccccc12 the results were TDP2 absorb inactive, GSTO1 counter inactive, Apaf1 inhib inactive, PRMT1 inh 25, PAD4 inh inactive and PRMT1 inh conf inactive.
Screening c1cc2c(cc1NC1CCCCCC1)OCO2 returned TDP2 absorb inactive, GSTO1 counter inactive, Apaf1 inhib inactive, PRMT1 inh 35, PAD4 inh inactive and PRMT1 inh conf 32.
`COc1ccc(CCn2c(N)c(S(=O)(=O)c3cccs3)c3nc4ccccc4nc32)cc1OC` gave TDP2 absorb inactive, GSTO1 counter inactive, Apaf1 inhib inactive, PRMT1 inh inactive and PAD4 inh inactive.
`COc1cc2c(cc1OC)C(c1ccccc1O)N(C1CC(=O)N(c3ccccc3)C1=O)CC2` (centres undefined) gave TDP2 absorb inactive, GSTO1 counter inactive, Apaf1 inhib inactive, PRMT1 inh 83.4, PAD4 inh inactive and PRMT1 inh conf inactive.
For CCc1ccc(NC(=O)C(C)Sc2nc(-c3ccco3)c(C#N)c(=O)[nH]2)cc1 (centres undefined) the results were TDP2 absorb inactive, GSTO1 counter inactive, Apaf1 inhib inactive, PRMT1 inh 26, PAD4 inh inactive and PRMT1 inh conf 38.
CCOC(=O)c1c(-c2ccco2)csc1N was read as TDP2 absorb inactive, GSTO1 counter inactive, Apaf1 inhib inactive, PRMT1 inh 25, PAD4 inh inactive and PRMT1 inh conf inactive.
Screening CSc1c(N(C)C)c(=O)c1=S returned TDP2 absorb inactive and PRMT1 inh inactive.
Screening COc1cc(/C=N\Nc2nc3ccccc3[nH]2)cc(OC)c1OC returned TDP2 absorb inactive, GSTO1 counter inactive, Apaf1 inhib inactive, PRMT1 inh inactive and PAD4 inh inactive.
Screening CCC1(c2ccccc2)CN(C)C1=O (centres undefined) returned TDP2 absorb inactive and PRMT1 inh inactive.
Screening COC(=O)c1ccc(N2C(=O)CC(Sc3n[nH]c(C)n3)C2=O)cc1 (centres undefined) returned TDP2 absorb inactive, GSTO1 counter inactive, Apaf1 inhib inactive, PRMT1 inh 44, PAD4 inh inactive and PRMT1 inh conf 50.
`CC(C)N1CCCCC(NC(=O)Cc2ccccc2)C1=O` (centres undefined) gave TDP2 absorb inactive and PRMT1 inh inactive.
OC(c1ccccc1)(c1ccccc1)C1CCN(CCCOc2ccc(-c3cccnc3)cc2)CC1 was read as TDP2 absorb inactive and PRMT1 inh inactive.
`COCCCN1C(=O)[C@H](CC(=O)N2CCN(C(=O)c3ccco3)CC2)[C@]2(C(=O)OC)CCCCC=C12` gave TDP2 absorb inactive and PRMT1 inh inactive.
Screening N#Cc1c(-c2ccco2)nc(SCC(=O)Nc2cccc(Cl)c2)[nH]c1=O returned TDP2 absorb inactive, GSTO1 counter inactive, Apaf1 inhib inactive, PRMT1 inh 46, PAD4 inh inactive and PRMT1 inh conf inactive.
`Cc1ccc(-c2nnc3n2N=C(c2ccc4ccccc4c2)CS3)cc1` gave TDP2 absorb inactive and PRMT1 inh inactive.
COc1ccccc1-c1nnc(SC(C(=O)c2c[nH]c3ccccc23)c2ccccc2)n1C (centres undefined) was read as TDP2 absorb inactive, GSTO1 counter inactive, Apaf1 inhib inactive, PRMT1 inh inactive and PAD4 inh inactive.
CC(C(=O)N(C)C1CCS(=O)(=O)C1)N1C(=O)/C(=C/c2cccs2)SC1=S (centres undefined) was read as TDP2 absorb inactive, GSTO1 counter inactive, Apaf1 inhib inactive, PRMT1 inh inactive and PAD4 inh inactive.
COc1ccc2cc(C3CC(c4ccco4)=NN3S(C)(=O)=O)c(Cl)nc2c1 (centres undefined) was read as TDP2 absorb inactive, GSTO1 counter inactive, Apaf1 inhib inactive, PRMT1 inh 25, PAD4 inh inactive and PRMT1 inh conf inactive.
Screening CN=c1scc(-c2cccs2)n1/N=C/c1ccc(O)c(O)c1O returned TDP2 absorb inactive, GSTO1 counter inactive, Apaf1 inhib inactive, PRMT1 inh 40, PAD4 inh inactive and PRMT1 inh conf 38.
For O=C1CSC(=S)N1/N=C/c1cccnc1 the results were TDP2 absorb inactive, GSTO1 counter inactive, Apaf1 inhib inactive, PRMT1 inh 48, PAD4 inh inactive and PRMT1 inh conf inactive.
`CCCCOCCCNC(=O)C[C@H]1C[C@@]2(C(=O)OC)C(=C[C@H](C(C)C)O[C@@H]2C2CC2)N(Cc2ccc(Cl)cc2Cl)C1=O` gave TDP2 absorb inactive and PRMT1 inh inactive.
CCc1ccc(NC(=O)C2CCN(C(=O)[C@@H]3Cc4ccccc4CN3)CC2)cc1 was read as TDP2 absorb inactive, GSTO1 counter inactive, Apaf1 inhib inactive, PRMT1 inh inactive and PAD4 inh inactive.
O=C(N/C(=C/c1ccco1)C(=O)N1CCOCC1)c1ccccc1Br was read as TDP2 absorb inactive, GSTO1 counter inactive, Apaf1 inhib inactive, PRMT1 inh inactive and PAD4 inh inactive.
Screening c1ccc2[nH]c3cc4ncnc4cc3nc2c1 returned TDP2 absorb inactive, GSTO1 counter inactive, Apaf1 inhib inactive, PRMT1 inh 59, PAD4 inh inactive and PRMT1 inh conf 61.
C/C(=N\NC(=O)c1cc(-c2ccccc2)nc2ccccc12)c1ccc(Cl)cc1 was read as TDP2 absorb inactive and PRMT1 inh inactive.
Cc1ccc(NC(=O)N2C3CCCC2CC(NC(=O)C2CC2)C3)cc1 (centres undefined) was read as TDP2 absorb inactive, GSTO1 counter inactive, Apaf1 inhib inactive, PRMT1 inh inactive and PAD4 inh inactive.
`O=C(NCSc1ccccc1)c1ccccc1` gave TDP2 absorb inactive, GSTO1 counter inactive, Apaf1 inhib inactive, PRMT1 inh inactive and PAD4 inh inactive.
`CCc1ccc(NC(=O)c2nc(S(=O)(=O)Cc3ccccc3)ncc2Cl)cc1` gave TDP2 absorb inactive, GSTO1 counter inactive, Apaf1 inhib inactive, PRMT1 inh 31, PAD4 inh inactive and PRMT1 inh conf 26.
Screening O=[N+]([O-])c1ccc(-c2ccc(/C=N/O)o2)cc1 returned TDP2 absorb inactive, GSTO1 counter inactive, Apaf1 inhib inactive, PRMT1 inh inactive and PAD4 inh inactive.

Assay outcomes from PubChem BioAssay.
